# Screens deposited in PubChem by several laboratories.
# Shown are actives, neighbours in structure and some others; about 12% of the full set was active somewhere.
# Diaphorase inh: diaphorase inhibitors and chemical oxidizers, primary screen, counter-screen for diaphorase-coupled primary assays, biochemical, uHTS, resorufin fluorescence. 190,000 compounds, 0.69% hits. diaphorase resazurin-to-resorufin fluorescence, NADH, 16 min; bacterial (C. kluyveri) enzyme, not human. inhibition, % at 20 µM. AID 1217, 2008;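 active = primary screen inhibition at 20 µM above a set limit, cut at about 50% in these data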
#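 Assay system: diaphorase enzyme from Clostridium kluyveri; Input: enzyme working solution with 0.14 U/mL diaphorase; Timing: 16 min at room temperature; Technique: resorufin fluorescence, excitation 544 nm, emission 590 nm; Benchmarks: positive control minus NADH, DMSO neutral control.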
# WT yeast gro inh: growth inhibition of WT strain, primary screen, mitochondrial fusion inhibitor project, WT and mutant strains, chemical genetic | AID 1362, 2008 | inhibition, % at 10 µM | 190,000 compounds, 2.1% hits | mitochondrial fusion phenotypic screen; in the data active = inhibition above about 58%; tested in S. cerevisiae
# KCC2 mod: KCC2 cotransporter modulators, thallium flux, primary screen, cell-based, HEK293 KCC2, FluoZin-2 fluorescence, MLSMR; Solute carrier family 12 member 5 (Homo sapiens), Q9H2X9; KCC2 cells, thallium flux FluoZin-2 fluorescence; B-score of Tl+ flux slope (higher = more flux/activation; lower = inhibition) at 10 µM; 190,000 compounds, 2.2% hits;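 active = thallium flux slope and its plate-corrected score both differing from the plate sample mean at a set confidence after two filtering rounds, in either direction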;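 note: slope of fluorescence scaled to starting intensity during 10 to 20 s after thallium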
# Target sequence (Q9H2X9 whole entry, looked up): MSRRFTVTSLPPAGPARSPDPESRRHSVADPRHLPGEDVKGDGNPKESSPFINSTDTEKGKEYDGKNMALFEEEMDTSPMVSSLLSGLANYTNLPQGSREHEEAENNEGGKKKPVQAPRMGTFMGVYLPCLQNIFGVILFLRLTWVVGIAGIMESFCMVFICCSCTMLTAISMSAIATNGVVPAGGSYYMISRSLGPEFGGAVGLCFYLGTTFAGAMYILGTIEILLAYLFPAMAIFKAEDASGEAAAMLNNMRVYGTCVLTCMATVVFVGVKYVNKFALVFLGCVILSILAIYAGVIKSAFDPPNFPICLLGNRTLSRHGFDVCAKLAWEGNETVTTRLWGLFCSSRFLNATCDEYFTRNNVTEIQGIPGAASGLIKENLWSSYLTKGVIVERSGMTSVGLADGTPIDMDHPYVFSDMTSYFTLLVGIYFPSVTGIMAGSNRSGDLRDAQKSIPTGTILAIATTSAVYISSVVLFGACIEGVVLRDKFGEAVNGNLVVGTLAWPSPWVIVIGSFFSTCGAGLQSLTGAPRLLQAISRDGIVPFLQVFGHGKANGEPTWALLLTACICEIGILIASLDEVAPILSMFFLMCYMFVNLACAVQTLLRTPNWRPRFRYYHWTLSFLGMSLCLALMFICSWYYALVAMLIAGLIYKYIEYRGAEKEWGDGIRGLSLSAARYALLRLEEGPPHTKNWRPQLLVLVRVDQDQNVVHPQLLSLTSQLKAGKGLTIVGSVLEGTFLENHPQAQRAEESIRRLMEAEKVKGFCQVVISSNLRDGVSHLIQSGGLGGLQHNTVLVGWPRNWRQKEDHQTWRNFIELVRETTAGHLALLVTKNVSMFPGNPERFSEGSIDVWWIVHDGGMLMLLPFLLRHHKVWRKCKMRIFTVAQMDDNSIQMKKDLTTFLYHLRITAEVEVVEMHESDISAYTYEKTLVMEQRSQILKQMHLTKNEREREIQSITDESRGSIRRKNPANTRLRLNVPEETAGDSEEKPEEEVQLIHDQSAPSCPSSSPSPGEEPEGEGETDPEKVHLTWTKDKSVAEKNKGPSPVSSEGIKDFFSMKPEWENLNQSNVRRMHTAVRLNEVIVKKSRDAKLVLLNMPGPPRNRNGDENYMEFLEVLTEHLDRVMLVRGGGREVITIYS
# Diaph act CS: compounds boosting diaphorase resazurin reduction – biochemical, uHTS, resorufin fluorescence, counter-screen for diaphorase-coupled primary assays, primary screen; Diaphorase/resazurin coupled assay, 16 min; stronger effect = higher value; 1 = vehicle wells, 0 = NADH-free wells; activation factor at 20 µM; 190,000 compounds, 0.005% hits; AID 1229, 2008;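 active = diaphorase activity raised at least twofold by the compound at 20 µM; inactive = activation factor below 2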
#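 Material: purified diaphorase enzyme from Clostridium kluyveri / Medium: HEPES pH 7.4 buffer with MgCl2 and Tween 20 / Schedule: enzyme reaction of 16 min at room temperature / Measured by: resorufin fluorescence, excitation 544 nm, emission 590 nm / Evaluation: rise in resorufin formation, marking diaphorase activation or chemical reduction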
# ROMK mod: ROMK potassium channel modulators, primary screen, cell-based, thallium flux, MLSMR library. 130,000 compounds, 2% hits. B-score at 10 µM. ATP-sensitive inward rectifier potassium channel 1 (Homo sapiens), P48048. Tet-inducible ROMK, thallium flux fluorescence; actives lie on both sides;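 active = signal ratio slope over the read window, or its plate-corrected B-score, at least 3 SD from the plate mean, either direction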;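 note: B-score of the F/F0 ratio slope over 7 to 12 s after thallium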
# Lmaj promast: Leishmania major promastigote growth inhibition, primary screen. 200,000 compounds, 9% hits. Leishmania major promastigotes, resazurin fluorescence viability. inhibition, % at 10 µM; in the data active = inhibition above about 50%;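 note: promastigotes grown with compound for 44 hours at 28 °C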
# Numbers stand for hits; 0 = inactive; - = no result given.
SMILES,Diaphorase inh,WT yeast gro inh,KCC2 mod,Diaph act CS,ROMK mod,Lmaj promast
O=C(Nc1ncc(S(=O)(=O)c2ccc([N+](=O)[O-])cc2)s1)c1cccc2ccccc12,0,0,0,0,0,100
CC12CC3CC(C)(C1)CC(C(=O)NC(=S)N1CCOCC1)(C3)C2,0,0,5,0,-,0
CSc1cccc(NC(=O)c2ccco2)c1,0,0,0,0,-,0
COc1cccc(C(CC(=O)NCc2ccco2)NS(=O)(=O)c2ccc(C)cc2)c1OC (stereo not given),0,0,0,0,-,0
Cc1ccc2nsnc2c1NC(=O)c1cccc([N+](=O)[O-])c1,0,0,0,0,-,0
Cc1ccc(C)c(S(=O)(=O)c2c(N)n(/N=C/c3ccco3)c3nc4ccccc4nc23)c1,0,0,0,0,-,94
O=[N+]([O-])c1cccc(-c2ccc(/C=N/Nc3nc(N4CCCCC4)nc(N4CCCCC4)n3)o2)c1,0,0,0,0,0,90
COc1cc(C2C(C#N)=C(N)Oc3c2ccc2ccccc32)ccc1OCC(=O)Nc1ccccc1C (stereo not given),0,0,-,0,-,0
CCN(CC)CCNC(=O)C12CC3CC(C)(CC(C)(C3)C1)C2,0,0,0,0,0,93.9
Cc1ccnc(N2CCC(C(=O)NNC(=O)c3ccccc3C)CC2)n1,0,0,0,0,-,0
COc1ccc(N2CCN(c3cc(C)c4ccc(O)cc4n3)CC2)cc1,0,0,0,0,-,0
Cc1cc(OCCCn2ccnc2)cc(C)c1Cl,0,66,0,0,0,89
CC1=C(C#N)C(NC(=O)c2ccc(Cl)cc2)(C(F)(F)F)C(=O)N1 (stereo not given),0,0,0,0,0,0
COc1ccc(/C=C2\SC(=O)N=C2N)cc1OC,0,0,0,0,-,53.2
Cc1csc(-c2cnn(-c3ccccc3)c2NC(=O)c2cccc(C(F)(F)F)c2)n1,0,0,0,0,0,0
Cn1cc(Cl)c(C(=O)OCC(=O)Nc2nc(-c3ccc(Br)cc3)cs2)n1,0,0,-,0,0,100
CCOC(=O)COc1ccccc1/C=C\[N+](=O)[O-],0,69,0,0,-,100
CC(C)(C)OC(=O)N1CC2Cc3[nH]c(=O)ccc3C(C2)C1 (stereo not given),0,0,0,0,0,0
COc1ccc(NC(=S)N/N=C2/CCCc3c(C)cc(C)cc32)cc1,0,0,0,0,0,0
Cc1cc(C)c2nc(NC(=O)c3cc(C)on3)sc2c1,0,0,39,0,0,0
Cc1cc(-c2n[nH]c(=S)n2/N=C/c2cc([N+](=O)[O-])ccc2Cl)n[nH]1,50,0,0,0,-,84
CCC1CCC2(CC1)NC(=O)N(CC(=O)c1c(C)[nH]c3ccccc13)C2=O (stereo not given),0,0,0,0,-,0
CCCCC(CC)C(=O)NCc1ccc(F)cc1 (stereo not given),0,0,0,0,-,0
O=C(OCCN1CCOCC1)c1cccs1,0,0,0,0,0,0
COc1ccc(C(C)(C)C)cc1NC(=O)Cn1cnnn1,0,0,0,0,0,0
SMILES,Diaphorase inh,WT yeast gro inh,KCC2 mod,Diaph act CS,ROMK mod,Lmaj promast
COC(=O)Cc1cn(-c2ncc(C(F)(F)F)cc2Cl)c2ccccc12,0,84,0,0,0,0
Cc1ccc(NCC(=O)N/N=C/c2ccc(C(=O)O)cc2)cc1,-,-,0,-,-,-
c1ccc(CC2CCN(c3ncnc4sccc34)CC2)cc1,0,63,0,0,0,0
O=S(=O)(c1cnc[nH]1)N1CCc2ccccc21,0,0,0,0,-,61
O=C(N=Nc1c(O)[nH]c2ccc(Br)cc12)c1cc(-c2cccc3ccccc23)n[nH]1,0,0,0,0,-,66
O=c1oc2ccccc2c(Nc2ccccc2)c1[N+](=O)[O-],0,0,0,0,-,0
CCCc1nccn1S(=O)(=O)c1cc(OC)ccc1OC,0,0,0,0,0,0
CC1=C(C(=O)Nc2ccccc2)C(c2ccco2)C(C#N)=C(SCC(=O)OC(C)C)N1 (stereo not given),0,0,0,0,-,0
CC(=O)Nc1ccc(C(=O)CSc2cc(C)c3cccc(C)c3n2)cc1,0,0,0,0,-,51
COC(=O)C1CSc2[nH]c(=O)sc2C1c1ccc(OC)c(OC)c1 (stereo not given),0,77,0,0,-,0
CC1CCN(S(=O)(=O)c2ccc(NC(=O)CN3CCOCC3)cc2)CC1,0,0,-,0,0,0
CC(OC(=O)Cc1c(F)cccc1Cl)C(=O)NCCC1=CCCCC1 (stereo not given),0,0,0,0,0,52
Cc1cccc(NC(=S)NC2CC3CCCC(C2)N3Cc2cccs2)c1C (stereo not given),0,0,0,0,-,85
CN(C)CCCn1c(=S)[nH]c2ccccc2c1=O,0,0,0,0,0,0
COc1ccc(OC)c(NC(=O)CC(NC(C)=O)c2ccccc2)c1 (stereo not given),0,0,0,0,0,0
FC(F)(F)c1cc(-c2ccccc2)nc2nc(N3CCOCC3)sc12,0,0,0,0,0,0
CN1CCN(NC(=S)Nc2ccc(Oc3ccccc3)cc2)CC1,0,0,0,0,0,0
O=C(/C=C/c1ccc(Br)cc1)c1ccc(NC(=O)c2ccco2)cc1,0,0,0,0,-,88
Oc1ccccc1CNCc1ccccc1,0,0,0,0,0,0
COc1ccc(C(=O)NNC(=O)c2ccc(C)cc2)cc1S(=O)(=O)N1CCCC1,0,0,0,0,0,0
CC(C#N)(Nc1ccc(Cl)cc1)c1cccnc1 (stereo not given),0,0,0,0,0,70.2
COc1cc2cc(CN(C(=O)NC3CCCCC3)C3CCCC3)c(=O)[nH]c2cc1OC,0,0,0,0,0,0
COc1cc(C(=O)NCC(=O)N/N=C(/C)c2cccs2)cc(OC)c1OC,0,0,0,0,0,65.1
COC(=O)N/N=C(\C)c1cccc(C(F)(F)F)c1,0,0,-,0,0,0
O=[N+]([O-])c1cc(CN2CCN(c3ccccc3)CC2)c(O)c2ncccc12,0,0,0,0,0,100.3
Clc1ccc2c(N/N=C/c3ccc(Br)cc3)ccnc2c1,0,99,0,0,0,100
